Experimental data taken from ChEMBL document CHEMBL1132112, “Novel modifications in the alkenyldiarylmethane (ADAM) series of non-nucleoside reverse transcriptase inhibitors” (J Med Chem, 1999).

Experiments:
CEM-SS [1] = experiment: 50% inhibitory concentration for cytopathicity of HIV-1 RF in CEM-SS cells.; format: functional, cell-based; settings: Homo sapiens
Procedure, shortened: (§1)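 CEM-SS cells infected with HIV-1 RF; drug-induced protection from viral cytopathic effect read by XTT, as percent of uninfected drug-free control. EC50 is the concentration giving 50% protection. Triplicate wells on each plate, two sister plates; the plate EC50s (each a triplicate average) were averaged. XTT results were confirmed by supernatant RT and p24 levels. NA means no inhibition up to the concentration cytotoxic to uninfected cells.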

CCRF-CEM = experiment: Concentration inhibiting 50% of mock-infected CEM cells.; format: functional; settings: Homo sapiens
Procedure, shortened: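 Uninfected (mock-infected) CEM-SS cultures exposed to drug. Viability by XTT, expressed as percent of drug-free control. CC50 is the concentration causing 50% cell death. Triplicates on each plate, two sister plates averaged.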

[2] = biological target: T1, Human immunodeficiency virus type 1 reverse transcriptase (Human immunodeficiency virus 1, UniProt Q72547); experiment: Inhibition of HIV-1 Reverse transcriptase using poly-(ra)-oligo(dt) as the template primer; NI=No inhibition
Procedure, shortened: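 Purified p66/51 HIV-1 reverse transcriptase. Inhibition read as incorporation of [32P]-TTP into poly(rA)·oligo(dT) or of [32P]GTP into poly(rC)·oligo(dG) homopolymer template-primer. IC50 taken as concentration giving 50% inhibition.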

[3] = biological target: T1, Human immunodeficiency virus type 1 reverse transcriptase; experiment: Inhibition of HIV-1 Reverse transcriptase using poly-(rc)-oligo(dg) as the template primer.
Procedure, shortened: (§2)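 Purified p66/51 HIV-1 reverse transcriptase. Inhibition read as incorporation of [32P]-TTP into poly(rA)·oligo(dT) or of [32P]GTP into poly(rC)·oligo(dG) homopolymer template-primer.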

[4] = Therapeutic index was determined for the compound as CC50/EC50; settings: read-out: TI
Procedure, shortened: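 Ratio of CC50 (XTT viability, uninfected CEM-SS) to EC50 (XTT protection from HIV-1 RF cytopathicity in CEM-SS). Both values come from triplicates on each plate, two sister plates averaged. NA means no antiviral inhibition up to the cytotoxic concentration.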

[5] = biological target: T1, Human immunodeficiency virus type 1 reverse transcriptase; experiment: Inhibition of HIV-1 Reverse transcriptase using poly-(ra)-oligo(dt) as the template primer.; settings: read-out: IC50; procedure, shortened: as §2
CEM-SS [6] = experiment: 50% inhibitory concentration for cytopathicity of HIV-1 RF in CEM-SS cells; NA=Not active (EC50 uM); format: functional, cell-based, Homo sapiens; procedure, shortened: as §1
CEM-SS [7] = experiment: Inhibition of cytopathic effect of HIV-1 RT containing the specified mutation 4X resistant to AZT in CEM-SS cells.; format: functional, cell-based; settings: Homo sapiens
CEM-SS [8] = experiment: Fold resistance of HIV-1 RT containing the specified mutation V106A in CEM-SS cells; format: functional, Homo sapiens
Procedure, shortened: (§3)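 Fold resistance of mutant HIV-1 viruses whose RT carries the listed mutation(s), measured against a virus containing wild-type NL4-3 RT. Anti-HIV readout by CEM-SS cytopathic-effect protection.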

CEM-SS [9] = experiment: Fold resistance of HIV-1 RT containing the specified mutation V108I in CEM-SS cells; format: functional, Homo sapiens; procedure, shortened: as §3
CEM-SS [10] = experiment: Fold resistance of HIV-1 RT containing the specified mutation 4X resistant to AZT in CEM-SS cells; NC=No significant change in sensitivity; format: functional, cell-based; settings: Homo sapiens; procedure, shortened: as §3
CEM-SS [11] = experiment: Fold resistance of HIV-1 RT containing the specified mutation K101E in CEM-SS cells; NC=No significant change in sensitivity; format: functional, cell-based; settings: Homo sapiens; procedure, shortened: as §3
CEM-SS [12] = experiment: Fold resistance of HIV-1 RT containing the specified mutation K103N in CEM-SS cells; format: functional, Homo sapiens; procedure, shortened: as §3
CEM-SS [13] = experiment: Fold resistance of HIV-1 RT containing the specified mutation L100I in CEM-SS cells; format: functional, Homo sapiens; procedure, shortened: as §3
CEM-SS [14] = experiment: Fold resistance of HIV-1 RT containing the specified mutation L100I resistant to AZT in CEM-SS cells; format: functional, Homo sapiens; procedure, shortened: as §3
CEM-SS [15] = experiment: Inhibition of cytopathic effect of HIV-1 RT containing the specified mutation A98G in CEM-SS cells.; format: functional, cell-based, Homo sapiens
CEM-SS [16] = experiment: Inhibition of cytopathic effect of HIV-1 RT containing the specified mutation K101E in CEM-SS cells.; format: functional, cell-based, Homo sapiens
CEM-SS [17] = experiment: Inhibition of cytopathic effect of HIV-1 RT containing the specified mutation K103N in CEM-SS cells.; format: functional, cell-based, Homo sapiens
CEM-SS [18] = experiment: Inhibition of cytopathic effect of HIV-1 RT containing the specified mutation L100I in CEM-SS cells.; format: functional, cell-based, Homo sapiens
CEM-SS [19] = experiment: Inhibition of cytopathic effect of HIV-1 RT containing the specified mutation L100I resistant to AZT in CEM-SS cells.; format: functional, cell-based, Homo sapiens
CEM-SS [20] = experiment: Inhibition of cytopathic effect of HIV-1 RT containing the specified mutation L74V in CEM-SS cells.; format: functional, cell-based, Homo sapiens
CEM-SS [21] = experiment: Inhibition of cytopathic effect of HIV-1 RT containing the specified mutation V106A in CEM-SS cells.; format: functional, cell-based, Homo sapiens
CEM-SS [22] = experiment: Inhibition of cytopathic effect of HIV-1 RT containing the specified mutation V108I in CEM-SS cells.; format: functional, cell-based, Homo sapiens
CEM-SS [23] = experiment: Inhibition of cytopathic effect of HIV-1 RT containing the specified mutation V179D in CEM-SS cells.; format: functional, cell-based, Homo sapiens
CEM-SS [24] = experiment: Inhibition of cytopathic effect of HIV-1 RT containing the specified mutation Y181C in CEM-SS cells.; format: functional, cell-based, Homo sapiens
CEM-SS [25] = experiment: Inhibition of cytopathic effect of HIV-1 RT containing the specified mutation Y181C resistant to AZT in CEM-SS cells.; format: functional, cell-based, Homo sapiens
CEM-SS [26] = experiment: Inhibition of cytopathic effect of HIV-1 RT containing the specified mutation Y188C in CEM-SS cells.; format: functional, cell-based, Homo sapiens
CEM-SS [27] = experiment: Fold resistance of HIV-1 RT containing the specified mutation V179D in CEM-SS cells; format: functional, Homo sapiens; procedure, shortened: as §3
CEM-SS [28] = experiment: Fold resistance of HIV-1 RT containing the specified mutation Y181C in CEM-SS cells; format: functional, Homo sapiens; procedure, shortened: as §3
CEM-SS [29] = experiment: Fold resistance of HIV-1 RT containing the specified mutation Y181C resistant to AZT in CEM-SS cells; format: functional, Homo sapiens; procedure, shortened: as §3
CEM-SS [30] = experiment: Fold resistance of HIV-1 RT containing the specified mutation Y188C in CEM-SS cells; format: functional, Homo sapiens; procedure, shortened: as §3
[31] = tested on: Human immunodeficiency virus 1; experiment: Inhibition of cytopathic effect of HIV-1 strain wild type enzyme NL4-3 in CEM-SS cells.; format: functional, organism-based; settings: Human immunodeficiency virus 1, CEM-SS
CEM-SS [32] = experiment: Fold resistance of HIV-1 RT containing the specified mutation L74V in CEM-SS cells; S=Enhanced sensitivity; format: functional, cell-based; settings: Homo sapiens; procedure, shortened: as §3
CEM-SS [33] = experiment: Fold resistance of HIV-1 RT containing the specified mutation A98G in CEM-SS cells; format: functional, Homo sapiens; procedure, shortened: as §3

In the case of `COC(=O)c1cc(C(=CCCCCCl)c2cc(Cl)c(OC)c(C(=O)OC)c2)cc(Cl)c1OC`, the EC50 (CEM-SS [1]) is reported as 50.5 µM, the CC50 (CCRF-CEM) is reported as greater than 316 µM and the IC50 [2] is reported as “Not Active”.

In the case of `COC(=O)c1cc(C(=CCC2OCCO2)c2cc(Cl)c(OC)c(C(=O)OC)c2)cc(Cl)c1OC`, the EC50 (CEM-SS [1]) is reported as 6.5 µM, the CC50 (CCRF-CEM) is reported as 26 µM and the IC50 [3] is reported as 3.2 µM. For the same compound, the selectivity ratio [4] was 4 and the IC50 [5] was 20.5 µM.

In the case of `COC(=O)c1cc(C(=CCCCC=O)c2cc(Cl)c(OC)c(C(=O)OC)c2)cc(Cl)c1OC`, the EC50 (CEM-SS [6]) is reported as “Not Active”, the CC50 (CCRF-CEM) is reported as 9.6 µM and the IC50 [3] is reported as 4.9 µM. It also gave an IC50 [5] of 4.2 µM.

For `CCNC(=O)OCCCCC=C(c1cc(Cl)c(OC)c(C(=O)OC)c1)c1cc(Cl)c(OC)c(C(=O)OC)c1`, the EC50 (CEM-SS [6]) was “Not Active”, the CC50 (CCRF-CEM) was 8.4 µM and the IC50 [3] was 3.2 µM. It also gave an IC50 [5] of 1.2 µM.

In the case of `CCC1(CCCC=C(c2cc(Cl)c(OC)c(CO)c2)c2cc(Cl)c(OC)c(CO)c2)OCCO1`, the EC50 (CEM-SS [6]) is reported as “Not Active”, the CC50 (CCRF-CEM) is reported as 16.9 µM and the IC50 [3] is reported as 3.2 µM. It also gave an IC50 [5] of 31.6 µM.

With `CCCCCC=C(c1cc(F)c(OC)c(C(=O)OC)c1)c1cc(F)c(OC)c(C(=O)OC)c1` the EC50 (CEM-SS [6]) was “Not Active”, the CC50 (CCRF-CEM) was 13.4 µM and the IC50 [3] was 10 µM.

In the case of `CCC(=O)CCCC=C(c1cc(Cl)c(OC)c(C(=O)OC)c1)c1cc(Cl)c(OC)c(C(=O)OC)c1`, the EC50 (CEM-SS [1]) is reported as 2.8 µM, the CC50 (CCRF-CEM) is reported as 24.6 µM and the IC50 [3] is reported as 1 µM. For the same compound, the selectivity ratio [4] was 8.8.

`COC(=O)CCCC=C(c1cc(F)c(OC)c(C(=O)OC)c1)c1cc(F)c(OC)c(C(=O)OC)c1` showed an EC50 (CEM-SS [1]) of 1.9 µM, a CC50 (CCRF-CEM) of 68.3 µM and a selectivity ratio [4] of 35.9.

With `COC(=O)CCCCC=C(c1cc(Cl)c(OC)c(C(=O)OC)c1)c1cc(Cl)c(OC)c(C(=O)OC)c1` the EC50 (CEM-SS [1]) was 1.5 µM, the CC50 (CCRF-CEM) was 152 µM and the IC50 [3] was 0.47 µM. It also gave a selectivity ratio [4] of 101 and an IC50 [5] of 3.35 µM.

Compound `COC(=O)CCCC=C(c1cc(Br)c(OC)c(C(=O)OC)c1)c1cc(Br)c(OC)c(C(=O)OC)c1` has an EC50 (CEM-SS [7]) of 0.07 µM, a Fold resistance (CEM-SS [8]) of 158.5 and a Fold resistance (CEM-SS [9]) of 10. The EC50 (CEM-SS [1]) was 0.0013 µM, the Fold resistance (CEM-SS [10]) was “No significant changed” and the Fold resistance (CEM-SS [11]) was “No significant changed”. The Fold resistance (CEM-SS [12]) was 7, the Fold resistance (CEM-SS [13]) was 4.3 and the Fold resistance (CEM-SS [14]) was 5.5. The EC50 (CEM-SS [15]) was 0.22 µM, the EC50 (CEM-SS [16]) was 0.07 µM and the EC50 (CEM-SS [17]) was 0.42 µM. For the same compound, the EC50 (CEM-SS [18]) was 0.26 µM, the EC50 (CEM-SS [19]) was 0.33 µM and the EC50 (CEM-SS [20]) was 0.019 µM. The EC50 (CEM-SS [21]) was 9.51 µM, the EC50 (CEM-SS [22]) was 0.67 µM and the EC50 (CEM-SS [23]) was 40.2 µM. It also gave an EC50 (CEM-SS [24]) of 6.13 µM, an EC50 (CEM-SS [25]) of 3.5 µM and an EC50 (CEM-SS [26]) of 1.73 µM. For the same compound, the Fold resistance (CEM-SS [27]) was 670, the Fold resistance (CEM-SS [28]) was 102 and the Fold resistance (CEM-SS [29]) was 58.3. The Fold resistance (CEM-SS [30]) was 28.8, the CC50 (CCRF-CEM) was 13 µM and the EC50 [31] was 0.06 µM. The IC50 [3] was 0.3 µM, the selectivity ratio [4] was 10000 and the IC50 [5] was 1 µM. The Fold resistance (CEM-SS [32]) was “Enhanced sensitivity” and the Fold resistance (CEM-SS [33]) was 3.7.

`COC(=O)c1cc(C(=CCCCCN=[N+]=[N-])c2cc(Cl)c(OC)c(C(=O)OC)c2)cc(Cl)c1OC` showed an EC50 (CEM-SS [1]) of 7.1 µM, a CC50 (CCRF-CEM) of 176 µM and an IC50 [3] of 1.3 µM. It also gave an IC50 [5] of 0.8 µM.
